ChEMBL document CHEMBL3779846, “Evaluation of toxicity on epithelial and tumor cells of biaryl dipeptide tyrosines” (Eur J Med Chem, 2016)
The source made the active and inactive calls. The calls are words filed in the database; no cut-off is given here.

How the values were obtained:
[1] = test system: HUVEC; assay: Induction of apoptosis in HUVEC assessed as increase in late apoptotic cells at 0.1 to 1 uM after 48 hrs by Annexin V-FITC/propidium iodide staining-based flow cytometry; type: cell-based; details: human
Outline: (§1)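 After adhesion, 1 × 10⁴ cells/well were exposed for 48 h with medium control and 0.1% DMSO vehicle. Cells washed with PBS, trypsinized and centrifuged (600 × g, 10 min). Stained with FITC-Annexin V (1:100 in binding buffer, 30 min) and propidium iodide, then read by flow cytometry for apoptotic, late apoptotic and necrotic fractions; three independent assays.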

[2] = test system: HUVEC; assay: Cytotoxicity against HUVEC assessed as impairment in cell metabolism at 0.1 to 1 uM after 24 to 48 hrs by MTT assay; type: ADME, cell-based; details: human
Outline: (§2)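 Cells maintained in […] with 10% FBS at 37 C, 5% CO2. 1 × 10³ cells/well plated, allowed 24 h adhesion, then treated in medium for 14, 24 or 48 h; vehicle 0.1% DMSO, 10% DMSO positive control. MTT converted to formazan, dissolved in DMSO, read at 570 nm. Expressed as % of untreated (RPMI-only) control; mean of three independent assays.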

[3] = test system: SK-MEL-28; assay: Induction of apoptosis in human SK-MEL-28 cells at 0.1 to 1 uM after 48 hrs by Annexin V-FITC/propidium iodide staining-based flow cytometry; type: functional, cell-based; outline: as §1
[4] = test system: SK-MEL-28; assay: Cytotoxicity against human SK-MEL-28 cells assessed as reduction in cell proliferation at 0.1 to 1 uM after 14 to 48 hrs by trypan blue staining based haemocytometer method; type: functional
Outline: (§3)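 1 × 10⁴ cells/well in […] plus 10% FBS, treated after adhesion for 14, 24 or 48 h alongside medium control, 0.1% DMSO vehicle and 10% DMSO positive control. Cell number counted by trypan blue exclusion under optical microscopy; three independent assays.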

[5] = test system: SK-MEL-28; assay: Induction of mitochondrial membrane potential depolarization in human SK-MEL-28 cells at 0.1 to 1 uM after 48 hrs by JC-1 staining based flow cytometry; type: functional, cell-based
Outline: (§4)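 1 × 10⁴ cells/well exposed 48 h after adhesion; medium control and 0.1% DMSO vehicle. Washed, stained with JC-1 for 30 min at 37 C, 5% CO2, then trypsinized and run on flow cytometry, 10,000 events; excitation 488 nm, emission 529 and 590 nm. Valinomycin positive control. Output: green-to-red mean fluorescence ratio; two independent assays.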

[6] = test system: HUVEC; assay: Cytotoxicity against HUVEC assessed as reduction in cell proliferation at 0.1 to 1 uM after 14 to 48 hrs by trypan blue staining based haemocytometer method; details: human; outline: as §3
[7] = test system: SK-MEL-28; assay: Induction of apoptosis in human SK-MEL-28 cells assessed as increase in late apoptotic cells at 0.1 to 1 uM after 48 hrs by Annexin V-FITC/propidium iodide staining-based flow cytometry; type: functional, cell-based; outline: as §1
[8] = test system: HUVEC; assay: Induction of apoptosis in HUVEC at 0.1 to 1 uM after 48 hrs by Annexin V-FITC/propidium iodide staining-based flow cytometry; type: cell-based; details: human; outline: as §1
[9] = test system: HUVEC; assay: Induction of mitochondrial membrane potential depolarization in HUVEC at 0.1 to 1 uM after 48 hrs by JC-1 staining based flow cytometry; type: cell-based; details: human; outline: as §4
[10] = test system: HUVEC; assay: Induction of apoptosis in HUVEC assessed as increase in necrotic cells at 0.1 to 1 uM after 48 hrs by Annexin V-FITC/propidium iodide staining-based flow cytometry; type: cell-based; details: human; outline: as §1
[11] = test system: SK-MEL-28; assay: Cytotoxicity against human SK-MEL-28 cells assessed as impairment in cell metabolism at 0.1 to 1 uM after 24 to 48 hrs by MTT assay; type: functional, cell-based; outline: as §2
[12] = test system: SK-MEL-28; assay: Induction of apoptosis in human SK-MEL-28 cells assessed as increase in necrotic cells at 0.1 to 1 uM after 48 hrs by Annexin V-FITC/propidium iodide staining-based flow cytometry; type: functional, cell-based; outline: as §1
[13] = test system: HUVEC; assay: Induction of mitochondrial membrane potential depolarization in HUVEC at 200 uM after 24 hrs by JC-1 staining based flow cytometry; type: cell-based; details: human
Outline: (§5)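 Cells were kept in […] with 10% FBS at 37 C and 5% CO2. They were plated at 1 × 10⁴ cells/well and treated after adhesion. They were then PBS-washed and stained with JC-1 ([…]) for 30 min at 37 C, then trypsinized and centrifuged. Flow cytometry acquired 10,000 events (excitation 488 nm, emission 529/590 nm). Read-out was the ratio of mean green to red fluorescence, from two independent assays.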

[14] = test system: SK-MEL-28; assay: Induction of mitochondrial membrane potential depolarization in human SK-MEL-28 cells at 200 uM after 24 hrs by JC-1 staining based flow cytometry; type: functional, cell-based; outline: as §5

| Compound | Activity [1] | Activity [2] | Activity [3] | Activity [4] | Activity [5] | Activity [6] | Activity [7] | Activity [8] | Activity [9] | Activity [10] | Activity [11] | Activity [12] | Activity [13] | Activity [14] |
| --- | --- | --- | --- | --- | --- | --- | --- | --- | --- | --- | --- | --- | --- | --- |
| COC(=O)[C@H](Cc1ccc(O)c(-c2ccc(OC)cc2)c1)NC(=O)[C@H](Cc1ccc(O)c(-c2ccc(OC)cc2)c1)NC(=O)OC(C)(C)C | Non-toxic | Non-toxic | inactive | Active | inactive | Non-toxic | inactive | Non-toxic | Non-toxic | Non-toxic | Active | inactive | – | – |
| CC(C)[C@@H]1NC(=O)[C@H](C)OC(=O)[C@@H](C(C)C)NC(=O)[C@@H](C(C)C)OC(=O)[C@H](C(C)C)NC(=O)[C@H](C)OC(=O)[C@@H](C(C)C)NC(=O)[C@@H](C(C)C)OC(=O)[C@H](C(C)C)NC(=O)[C@H](C)OC(=O)[C@@H](C(C)C)NC(=O)[C@@H](C(C)C)OC1=O [VALINOMYCIN] | – | – | – | – | – | – | – | – | – | – | – | – | Toxic | Active |
